# Experimental data reported in ChEMBL document CHEMBL4024800, “α-Amino-β-carboxymuconate-ε-semialdehyde Decarboxylase (ACMSD) Inhibitors as Novel Modulators of De Novo Nicotinamide Adenine Dinucleotide (NAD+) Biosynthesis” (J Med Chem, 2018).
# Calls of active or inactive are those of the source. No cut-off for these calls is given here.
# What was measured:
# [1] = biological target: T1, 2-amino-3-carboxymuconate-6-semialdehyde decarboxylase (Homo sapiens, UniProt Q8TDX5); test: Inhibition of human ACMSD expressed in Pichia pastoris using ACMS as substrate by coupled spectrophotometric assay
# Procedure, shortened: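 Recombinant enzyme purified from Pichia pastoris; ACMS substrate generated in a pre-assay mix from 10 μM 3-hydroxyanthranilic acid by Ralstonia metallidurans 3-hydroxyanthranilate 3,4-dioxygenase, formation monitored at 360 nm. Enzyme and compound then added together; activity from initial rate of absorbance decrease minus a no-enzyme control. Serial dilutions, 1.0% DMSO throughout. IC50 from concentration–response curves, mean ± SD of three independent experiments.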
# Target sequence in this assay (Q8TDX5 whole entry): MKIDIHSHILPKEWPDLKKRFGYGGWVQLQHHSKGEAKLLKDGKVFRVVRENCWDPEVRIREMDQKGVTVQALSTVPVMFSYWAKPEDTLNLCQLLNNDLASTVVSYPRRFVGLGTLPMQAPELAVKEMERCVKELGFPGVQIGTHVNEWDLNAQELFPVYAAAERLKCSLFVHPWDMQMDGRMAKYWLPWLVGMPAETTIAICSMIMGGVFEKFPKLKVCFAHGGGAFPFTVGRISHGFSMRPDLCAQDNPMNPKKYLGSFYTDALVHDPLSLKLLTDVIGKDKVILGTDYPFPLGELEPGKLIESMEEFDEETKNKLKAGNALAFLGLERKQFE
# [2] = biological target: Kynurenine 3-monooxygenase (Rattus norvegicus, UniProt O88867); test: Inhibition of rat liver KMO using [3,5-3H]-kynurenine substrate
# Homo sapiens [3] = organism: Homo sapiens; test: Activity at LXR (unknown origin)
# Procedure, shortened: (§1)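 Eight-point serial dilutions tested in an in-house AlphaScreen-based nuclear receptor panel; activity derived from nonlinear regression curves.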
# [4] = biological target: T2, Glucocorticoid receptor (Homo sapiens) (UniProt P04150); test: Activity at GR (unknown origin); procedure, shortened: as §1
# T2 sequence (whole entry): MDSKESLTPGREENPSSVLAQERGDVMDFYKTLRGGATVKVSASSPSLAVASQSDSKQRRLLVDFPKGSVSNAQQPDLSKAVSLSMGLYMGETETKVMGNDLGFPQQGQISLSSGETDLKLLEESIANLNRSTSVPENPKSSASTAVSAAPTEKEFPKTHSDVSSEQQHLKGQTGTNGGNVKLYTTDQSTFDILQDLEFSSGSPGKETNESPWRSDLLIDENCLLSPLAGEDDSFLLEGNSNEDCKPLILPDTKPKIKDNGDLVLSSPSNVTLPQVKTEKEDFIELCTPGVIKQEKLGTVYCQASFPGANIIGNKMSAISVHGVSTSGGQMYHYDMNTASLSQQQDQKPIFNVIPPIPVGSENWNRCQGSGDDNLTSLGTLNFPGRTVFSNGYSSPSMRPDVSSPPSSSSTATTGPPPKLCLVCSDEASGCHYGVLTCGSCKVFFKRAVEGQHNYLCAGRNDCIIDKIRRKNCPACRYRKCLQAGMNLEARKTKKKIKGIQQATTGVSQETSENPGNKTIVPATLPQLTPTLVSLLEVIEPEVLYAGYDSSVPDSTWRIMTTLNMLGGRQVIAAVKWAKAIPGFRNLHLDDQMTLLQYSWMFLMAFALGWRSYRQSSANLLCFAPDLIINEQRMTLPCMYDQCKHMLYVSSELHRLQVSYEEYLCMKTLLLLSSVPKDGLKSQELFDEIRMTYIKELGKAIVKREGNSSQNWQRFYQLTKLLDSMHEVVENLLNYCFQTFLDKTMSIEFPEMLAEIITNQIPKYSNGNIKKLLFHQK
# [5] = biological target: T3, Vitamin D3 receptor (Homo sapiens) (UniProt P11473); test: Activity at VDR (unknown origin); procedure, shortened: as §1
# T3 sequence (whole entry): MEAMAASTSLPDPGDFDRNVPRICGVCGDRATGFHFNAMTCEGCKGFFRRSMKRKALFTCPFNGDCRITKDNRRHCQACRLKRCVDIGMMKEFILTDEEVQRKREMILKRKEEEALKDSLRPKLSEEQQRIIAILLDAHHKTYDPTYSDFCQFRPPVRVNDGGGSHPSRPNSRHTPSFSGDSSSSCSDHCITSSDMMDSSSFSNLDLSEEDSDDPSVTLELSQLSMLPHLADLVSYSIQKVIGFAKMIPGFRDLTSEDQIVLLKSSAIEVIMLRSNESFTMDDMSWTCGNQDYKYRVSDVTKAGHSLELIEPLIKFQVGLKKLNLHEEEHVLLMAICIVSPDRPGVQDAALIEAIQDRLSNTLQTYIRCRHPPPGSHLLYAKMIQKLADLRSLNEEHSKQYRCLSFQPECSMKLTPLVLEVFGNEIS
# Homo sapiens [6] = organism: Homo sapiens; test: Activity at TR (unknown origin); procedure, shortened: as §1
# [7] = biological target: T1, 2-amino-3-carboxymuconate-6-semialdehyde decarboxylase; test: Inhibition of ACMSD in human primary hepatocytes assessed as increase in intracellular NAD+ levels at 5 uM after 48 hrs by NAD/NADH-Glo assay; type: cell-based
# Target sequence in this assay (Q8TDX5 whole entry, looked up): as the sequence (Q8TDX5 whole entry) above
# Homo sapiens [8] = organism: Homo sapiens; test: Activity at PPAR (unknown origin); procedure, shortened: as §1
# [9] = biological target: T4, Bile acid receptor (Homo sapiens) (UniProt Q96RI1); test: Activity at FXR (unknown origin); procedure, shortened: as §1
# T4 sequence (whole entry): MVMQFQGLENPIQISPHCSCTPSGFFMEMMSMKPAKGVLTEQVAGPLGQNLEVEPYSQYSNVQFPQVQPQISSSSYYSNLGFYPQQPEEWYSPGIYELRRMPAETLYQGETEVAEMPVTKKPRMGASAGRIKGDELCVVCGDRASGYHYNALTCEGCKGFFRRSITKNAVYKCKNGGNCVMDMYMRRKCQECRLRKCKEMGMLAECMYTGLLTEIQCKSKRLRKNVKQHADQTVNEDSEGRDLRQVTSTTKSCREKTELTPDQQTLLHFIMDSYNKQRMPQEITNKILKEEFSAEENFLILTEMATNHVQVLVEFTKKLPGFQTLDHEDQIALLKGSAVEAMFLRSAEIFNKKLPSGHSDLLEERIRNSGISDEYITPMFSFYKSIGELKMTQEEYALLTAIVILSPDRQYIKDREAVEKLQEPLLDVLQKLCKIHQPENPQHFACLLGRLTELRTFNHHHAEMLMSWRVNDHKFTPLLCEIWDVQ
# Homo sapiens [10] = organism: Homo sapiens; test: Activity at RXR (unknown origin); procedure, shortened: as §1
# [11] = Half life in CD1 mouse at 0.5 mg/kg, iv measured up to 24 hrs post dose; type: ADME, organism-based; settings: in vivo
# Procedure, shortened: (§2)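 Mice given 0.5 mg/kg IV in saline containing 5% (v/v) DMSO and 20% (v/v) PEG400; blood pharmacokinetic parameters reported as means.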
# [12] = Apparent passive permeability from apical to basolateral side in MDCK2-MDR1 cells at 3 uM after 90 mins by LC-MS/MS analysis; type: ADME, cell-based, Canis lupus familiaris; settings: dog, MDCK-MDR1
# Procedure, shortened: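 MDCKII-MDR1 monolayers, HBSS transport medium pH 7.4; compound 3 μM for 90 min, run with and without a P-gp inhibitor, n = 3. Quantified by LC-MS/MS as analyte/internal-standard peak-area ratio; monolayer integrity checked with Lucifer yellow. Papp given in nm/sec, A>B.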
# [13] = Solubility of compound in PBS buffer at pH 7.4 after 24 hrs by UV/vis-spectroscopic analysis; type: physicochemical
# Procedure, shortened: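 Compound in PBS pH 7.4 with 1% DMSO mixed, incubated 24 h and vacuum-filtered; filtrate read by UV/vis and relative solubility calculated from summed readings against a standard. Reported in mg/mL.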
# [14] = Drug uptake in mouse central nervous system at 5 mg/kg, po in presence of P-gp inhibitor Elacridar; type: ADME, organism-based; settings: in vivo
# [15] = biological target: T5, Nuclear receptor subfamily 1 group I member 2 (Homo sapiens, UniProt O75469); test: Activity at PXR (unknown origin); procedure, shortened: as §1
# T5 sequence (O75469 whole entry): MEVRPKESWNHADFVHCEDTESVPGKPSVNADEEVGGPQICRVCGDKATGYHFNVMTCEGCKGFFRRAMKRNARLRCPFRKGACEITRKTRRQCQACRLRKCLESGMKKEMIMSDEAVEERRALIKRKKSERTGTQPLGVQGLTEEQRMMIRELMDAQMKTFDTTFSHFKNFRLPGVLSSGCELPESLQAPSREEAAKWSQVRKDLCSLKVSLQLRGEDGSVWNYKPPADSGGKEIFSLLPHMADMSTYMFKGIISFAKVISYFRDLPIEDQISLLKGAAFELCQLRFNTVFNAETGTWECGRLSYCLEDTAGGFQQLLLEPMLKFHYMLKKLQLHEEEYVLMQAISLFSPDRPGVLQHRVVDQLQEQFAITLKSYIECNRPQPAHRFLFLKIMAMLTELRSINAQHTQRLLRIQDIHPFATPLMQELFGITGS
# [16] = AUClast in CD1 mouse at 0.5 mg/kg, iv measured up to 24 hrs post dose; type: ADME, organism-based; set-up: dose 0.5 mg/kg, time < 24 hr, route intravenous; settings: in vivo; procedure, shortened: as §2
# [17] = AUClast in mouse blood at 5 mg/kg, po measured up to 8 hrs post dose; type: ADME, organism-based; set-up: time < 8 hr, dose 5 mg/kg, route oral
# Procedure, shortened: (§3)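 Mice dosed orally at 5 mg/kg in 0.5% (w/v) HPMC in water with 5% (v/v) DMSO; blood, liver and kidney concentrations followed to 8 h. AUC0–8h given in h·ng/mL; parameters reported as means.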
# [18] = AUClast in mouse liver at 5 mg/kg, po measured up to 8 hrs post dose; type: ADME, organism-based; set-up: dose 5 mg/kg, time < 8 hr, route oral; procedure, shortened: as §3
# [19] = Clearance in CD1 mouse at 0.5 mg/kg, iv measured up to 24 hrs post dose; type: ADME, organism-based; settings: in vivo; procedure, shortened: as §2
# [20] = AUClast in mouse kidney at 5 mg/kg, po measured up to 8 hrs post dose; type: ADME, organism-based; set-up: time < 8 hr, dose 5 mg/kg, route oral; procedure, shortened: as §3
# HepG2 = test: Cytotoxicity against human HepG2 cells assessed as reduction in cell viability after 4 hrs by celltiter-glo assay; type: cell-based; settings: hepg2, 4 h
# Procedure, shortened: (§4)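 HepG2 or AML12 cells, 5 × 10^3 per well, exposed to compound for 4 h at 37 °C. Viability read as ATP by CellTiter-Glo luminescence; tamoxifen control.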
# [21] = biological target: Voltage-gated inwardly rectifying potassium channel KCNH2 (Homo sapiens, UniProt Q12809); test: Displacement of red fluorescent channel ligand tracer from human ERG expressed in CHO cell membranes
# Procedure, shortened: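 Fluorescence polarisation kit: membranes from CHO cells stably expressing hERG, with a red fluorescent high-affinity tracer; competitors detected by tracer displacement, seen as lowered polarisation. Final DMSO 1%; E-4031 reference.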
# [22] = Volume of distribution at steady state in CD1 mouse at 0.5 mg/kg, iv measured up to 24 hrs post dose; type: ADME, organism-based; settings: in vivo, read-out: Vdss; procedure, shortened: as §2
# Cytochrome P450 2C19 = Cytochrome P450 2C19 (Homo sapiens, UniProt P33261); test: Inhibition of recombinant human CYP2C19 expressed in baculosomes expression system using fluorogenic-BOMCC as substrate by fluorescent homogeneous assay; type: ADME
# Procedure, shortened: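 Recombinant CYP baculosomes with fluorogenic substrates, at concentrations below their Km; homogeneous fluorescence read-out, run in triplicate. IC50 classes: <1 μM potent, 1–10 μM moderate, >10 μM weak or none.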
# [23] = Oral bioavailability in CD1 mouse at 5 mg/kg measured up to 8 hrs after dose; type: ADME, organism-based; settings: in vivo; procedure, shortened: as §3
# [24] = Tmax in CD1 mouse at 5 mg/kg, po measured up to 8 hrs post dose; type: ADME, organism-based; settings: in vivo; procedure, shortened: as §3
# [25] = Cmax in CD1 mouse at 5 mg/kg, po measured up to 8 hrs after dose; type: ADME, organism-based; set-up: dose 5 mg/kg, route oral; settings: in vivo; procedure, shortened: as §3
# [26] = Drug uptake in mouse central nervous system at 5 mg/kg, po; type: ADME, organism-based; settings: in vivo
# [27] = Cytotoxicity against mouse AML-12 cells assessed as reduction in cell viability after 4 hrs by celltiter-glo assay; type: cell-based; settings: aml-12, 4 h; procedure, shortened: as §4
# Chain of Kynurenine 3-monooxygenase (O88867 whole entry): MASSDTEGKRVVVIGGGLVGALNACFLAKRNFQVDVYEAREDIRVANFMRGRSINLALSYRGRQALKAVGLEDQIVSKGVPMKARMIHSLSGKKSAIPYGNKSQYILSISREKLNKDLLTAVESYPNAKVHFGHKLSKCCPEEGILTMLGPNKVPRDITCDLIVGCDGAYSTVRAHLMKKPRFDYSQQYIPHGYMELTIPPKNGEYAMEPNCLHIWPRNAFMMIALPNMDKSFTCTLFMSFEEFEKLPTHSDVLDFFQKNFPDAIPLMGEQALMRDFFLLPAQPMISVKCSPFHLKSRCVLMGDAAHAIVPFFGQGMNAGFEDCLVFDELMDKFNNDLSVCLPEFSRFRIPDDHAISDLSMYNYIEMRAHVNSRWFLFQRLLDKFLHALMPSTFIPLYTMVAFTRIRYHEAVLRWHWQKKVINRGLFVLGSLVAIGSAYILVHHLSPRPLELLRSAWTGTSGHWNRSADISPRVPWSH
# Chain of Voltage-gated inwardly rectifying potassium channel KCNH2 (Q12809 whole entry): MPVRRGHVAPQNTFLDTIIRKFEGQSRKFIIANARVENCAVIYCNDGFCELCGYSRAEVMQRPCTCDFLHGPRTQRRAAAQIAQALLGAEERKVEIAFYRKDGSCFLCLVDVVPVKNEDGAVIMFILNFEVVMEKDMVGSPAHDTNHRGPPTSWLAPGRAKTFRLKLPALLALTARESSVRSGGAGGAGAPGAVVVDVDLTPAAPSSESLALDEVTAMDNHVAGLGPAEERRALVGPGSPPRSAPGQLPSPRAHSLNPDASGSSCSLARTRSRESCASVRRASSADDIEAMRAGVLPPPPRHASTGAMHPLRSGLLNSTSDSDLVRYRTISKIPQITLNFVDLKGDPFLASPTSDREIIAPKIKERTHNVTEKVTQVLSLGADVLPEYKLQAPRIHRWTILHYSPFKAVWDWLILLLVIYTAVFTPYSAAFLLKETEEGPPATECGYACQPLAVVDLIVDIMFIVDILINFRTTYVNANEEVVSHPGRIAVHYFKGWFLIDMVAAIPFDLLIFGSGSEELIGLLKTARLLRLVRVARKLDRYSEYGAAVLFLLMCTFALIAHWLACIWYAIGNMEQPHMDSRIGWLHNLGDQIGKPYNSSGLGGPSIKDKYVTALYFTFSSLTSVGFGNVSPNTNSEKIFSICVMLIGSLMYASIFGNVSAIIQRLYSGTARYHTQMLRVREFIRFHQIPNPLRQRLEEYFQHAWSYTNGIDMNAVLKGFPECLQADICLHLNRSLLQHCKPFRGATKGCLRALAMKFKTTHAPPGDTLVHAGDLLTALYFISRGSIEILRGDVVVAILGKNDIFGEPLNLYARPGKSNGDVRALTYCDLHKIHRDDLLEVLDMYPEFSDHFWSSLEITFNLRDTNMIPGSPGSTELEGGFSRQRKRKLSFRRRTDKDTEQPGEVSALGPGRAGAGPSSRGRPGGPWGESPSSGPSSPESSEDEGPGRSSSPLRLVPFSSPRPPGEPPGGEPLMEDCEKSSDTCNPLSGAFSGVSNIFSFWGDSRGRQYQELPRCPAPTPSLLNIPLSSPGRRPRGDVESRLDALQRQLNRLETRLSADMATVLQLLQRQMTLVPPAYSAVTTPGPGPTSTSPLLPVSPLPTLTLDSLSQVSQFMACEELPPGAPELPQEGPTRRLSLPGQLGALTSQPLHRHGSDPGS
# Chain of Cytochrome P450 2C19 (P33261 whole entry): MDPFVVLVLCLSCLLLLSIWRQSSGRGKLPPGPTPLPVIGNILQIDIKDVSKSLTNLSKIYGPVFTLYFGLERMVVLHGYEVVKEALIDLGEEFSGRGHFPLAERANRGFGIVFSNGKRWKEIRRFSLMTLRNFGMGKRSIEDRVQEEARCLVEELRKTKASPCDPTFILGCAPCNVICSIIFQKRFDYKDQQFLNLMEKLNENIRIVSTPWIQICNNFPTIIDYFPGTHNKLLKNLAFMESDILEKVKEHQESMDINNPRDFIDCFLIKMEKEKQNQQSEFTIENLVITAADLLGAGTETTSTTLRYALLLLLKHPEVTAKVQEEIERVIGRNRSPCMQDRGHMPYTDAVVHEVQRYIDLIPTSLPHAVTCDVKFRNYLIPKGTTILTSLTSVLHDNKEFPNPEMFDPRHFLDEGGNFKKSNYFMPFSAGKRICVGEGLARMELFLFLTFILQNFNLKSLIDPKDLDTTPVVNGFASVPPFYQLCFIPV
smiles,measurement,setting,value
O=C(O)c1cccc(CSc2nc(-c3ccccc3)c(Br)c(=O)[nH]2)c1,IC50,[1],99 nM
N#Cc1c(-c2cccs2)nc(SCc2cccc(-c3noc(C(F)(F)F)n3)c2)[nH]c1=O,IC50,[1],3350 nM
N#Cc1c(-c2ccccc2)nc(SCc2cccc(C(=O)O)c2)[nH]c1=O,IC50,[1],45 nM
O=C(O)c1cccc(CSc2nc(-c3ccccc3)cc(=O)[nH]2)c1,IC50,[1],1050 nM
O=C(O)C1CC1C(=O)c1ccc(Cl)c(Cl)c1 (stereo not given),IC50,[2],20 nM
N#Cc1c(-c2cccs2)nc(SCc2cccc(-c3nnn[nH]3)c2)[nH]c1=O,Activity,Homo sapiens [3],inactive
same,Activity,[4],inactive
same,Activity,[5],inactive
same,Activity,Homo sapiens [6],inactive
same,inhibition,[7],Active
same,Activity,Homo sapiens [8],inactive
same,Activity,[9],inactive
same,Activity,Homo sapiens [10],inactive
Cc1nc(SCc2cccc(C(=O)O)c2)[nH]c(=O)c1C#N,IC50,[1],1900 nM
N#Cc1c(-c2cccs2)nc(SCc2cccc(C(=O)NO)c2)[nH]c1=O,IC50,[1],1750 nM
N#Cc1c(-c2cccs2)nc(SCc2cccc(-c3nn[nH]n3)c2)[nH]c1=O,half-life,[11],4.02 h
same,"Papp A→B at 1.5 h, 3 µM",[12],0.584 ×10⁻⁶ cm/s
same,solubility at 24 h,[13],1000 µg/mL
same,Drug uptake,[14],Not Active
same,Activity,[15],Not Active
same,AUC(0-t) at 24 h,[16],6900 ng·h/mL
same,AUC(0-t) at 8 h,[17],1620 ng·h/mL
same,AUC(0-t) at 8 h,[18],4290 ng·h/mL
same,clearance,[19],1.2 mL/min/kg
same,AUC(0-t) at 8 h,[20],2830 ng·h/mL
same,Activity,HepG2,Non-Toxic
same,inhibition (INH),[21],Not Active
same,Vd,[22],0.306 L/kg
same,IC50,[1],3 nM
same,IC50,Cytochrome P450 2C19,100 nM
same,bioavailability,[23],2.3%
same,Tmax,[24],2 h
same,Cmax,[25],255 ng/mL
same,Drug uptake,[26],Not Active
same,Activity,[27],Non-Toxic
N#Cc1c(C2CCCCC2)nc(SCc2cccc(C(=O)O)c2)[nH]c1=O,IC50,[1],89 nM
O=C(O)c1cccc(CSc2nc(-c3ccccc3)c(Cl)c(=O)[nH]2)c1,IC50,[1],151 nM
N#Cc1c(Cl)nc(SCc2cccc(C(=O)O)c2)nc1-c1ccccc1,IC50,[1],316 nM
N#Cc1c(-c2cccs2)nc(SCc2cccc(C(=O)O)c2)[nH]c1=O,IC50,[1],20 nM
N#Cc1c(-c2ccccc2)nc(SCc2ccccc2)[nH]c1=O,IC50,[1],4450 nM
